Data as given in paper PMC7540414 (The Prostate, 2020).

What was measured:
patient 1 tumor CR cells = test: Drug sensitivity assay; type: cell-based, Human; settings: for Sensitivity of tumor-derived CR cells compared with benign CR cells: patient 1, IC50 comparison, 72 hour, P < .05 where significant
In short: (§1)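 Tumor CR cells came from radical prostatectomy tissue (>70% tumor) by protease dissociation and the conditional reprogramming method, alongside matched benign CR cells. 3000 cells per well were seeded in conditioned medium, in triplicate. After 24 h, medium containing test compound was added. […] Values are mean ± SD of three separate experiments in triplicate.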

patient 2 tumor CR cells = test: Drug sensitivity assay; type: cell-based, Human; settings: for Sensitivity of tumor-derived CR cells compared with normal CR cells: patient 2, IC50 comparison, 72 hour, P < .01 where significant
In short: as §1

metastatic CRPC [1] = settings: phase I trials; cited from earlier work
tumor CR cells = type: cell-based, Human; settings: shared by patients 1 and 2; FDR 0.05; FC 1.5
In short: (§2)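 Tumor and normal CR cells from each patient were grown in conditioned medium and given test compound (28 nM for patient 1, 6.5 nM for patient 2) or DMSO, then profiled by RNA-seq. Treated-vs-DMSO DEGs were called at FDR < 0.05 and FC 1.5. Induced and inhibited gene sets were compared across both patients' cells by Venn diagram (Venny).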

normal CR cells = type: cell-based, Human; settings: shared by patients 1 and 2; FDR 0.05; FC 1.5
In short: as §2

metastatic CRPC [2] = settings: phase II trial, CFZ in combination with other drugs; cited from earlier work

Row | Structure (SMILES) | Sensitivity of tumor-derived CR cells compared with benign CR cells (patient 1 tumor CR cells) | Sensitivity of tumor-derived CR cells compared with normal CR cells (patient 2 tumor CR cells) | other results
1 | CC(C)C[C@H](NC(=O)[C@H](Cc1ccccc1)NC(=O)c1cnccn1)B(O)O [BTZ, bortezomib] | more sensitive | significant responses | patients showing stable PSA (metastatic CRPC [1]): 25%; patients with more than 50% decline in PSA (metastatic CRPC [1]): 4%
2 | CC(C)C[C@H](NC(=O)[C@H](CCc1ccccc1)NC(=O)CN1CCOCC1)C(=O)N[C@@H](Cc1ccccc1)C(=O)N[C@@H](CC(C)C)C(=O)[C@@]1(C)CO1 [CFZ, carfilzomib] | more sensitive | significant responses | IC50 (patient 1 tumor CR cells; Homo sapiens, 72 h): 28 nM; IC50 (patient 2 tumor CR cells; Homo sapiens, 72 h): 6.5 nM; common genes exclusively induced in the tumor CR cells (tumor CR cells): 23; genes inhibited that were shared in the tumor CR cells (tumor CR cells): 45; shared genes inhibited in the normal CR cells (normal CR cells): 56; patients with a decline in PSA (metastatic CRPC [2]): 3.5%
3 | N[C@@H](CCC(=O)N[C@@H](CS)C(=O)NCC(=O)O)C(=O)O [GSH, glutathione] | No significant differential responses | No significant differential responses | 
4 | S=C=NCCc1ccccc1 [PTC, phenethyl isothiocyanate] |  | no differences in sensitivity | 
5 | Nc1nccc(-c2c(-c3ccc(F)cc3)ncn2C2CCNCC2)n1 [SB220025] | No significant differential responses | No significant differential responses | 
6 | C[S+]([O-])CCCCN=C=S (stereo not shown) [SFN, sulforaphane] | more sensitive | no differences in sensitivity | 
